The target of one test is T1, Monoglyceride lipase (Homo sapiens, UniProt Q99685).
T1 sequence (Q99685 whole entry): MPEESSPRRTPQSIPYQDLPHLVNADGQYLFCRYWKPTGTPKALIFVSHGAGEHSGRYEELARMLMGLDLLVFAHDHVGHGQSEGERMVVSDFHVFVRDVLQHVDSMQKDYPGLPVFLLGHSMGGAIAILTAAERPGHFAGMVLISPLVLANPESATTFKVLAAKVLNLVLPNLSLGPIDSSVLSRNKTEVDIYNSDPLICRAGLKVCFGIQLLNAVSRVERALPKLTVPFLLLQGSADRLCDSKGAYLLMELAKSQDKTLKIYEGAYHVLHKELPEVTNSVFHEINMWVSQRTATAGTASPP
In words: Inhibition of human recombinant MAGL using [3H]-2-OG as substrate incubated for 30 mins at room temperature followed by incubation at 37 degC for 10 mins by liquid scintillation assay. In a few lines: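 Purified human recombinant MAGL in 10 mM Tris–HCl, 1 mM EDTA, 0.1% BSA, pH 8.0, with compound in DMSO (DMSO controls) and [3H]-2-OG (2 µM final). Preincubated 20 °C for 30 min, then 37 °C for 10 min. Ice-cold chloroform/methanol stop; lower chloroform phase counted by liquid scintillation; buffer-only blank subtracted.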

In test [1] the target is T2, Fatty-acid amide hydrolase 1 (Homo sapiens) (UniProt O00519).
T2 sequence (whole entry): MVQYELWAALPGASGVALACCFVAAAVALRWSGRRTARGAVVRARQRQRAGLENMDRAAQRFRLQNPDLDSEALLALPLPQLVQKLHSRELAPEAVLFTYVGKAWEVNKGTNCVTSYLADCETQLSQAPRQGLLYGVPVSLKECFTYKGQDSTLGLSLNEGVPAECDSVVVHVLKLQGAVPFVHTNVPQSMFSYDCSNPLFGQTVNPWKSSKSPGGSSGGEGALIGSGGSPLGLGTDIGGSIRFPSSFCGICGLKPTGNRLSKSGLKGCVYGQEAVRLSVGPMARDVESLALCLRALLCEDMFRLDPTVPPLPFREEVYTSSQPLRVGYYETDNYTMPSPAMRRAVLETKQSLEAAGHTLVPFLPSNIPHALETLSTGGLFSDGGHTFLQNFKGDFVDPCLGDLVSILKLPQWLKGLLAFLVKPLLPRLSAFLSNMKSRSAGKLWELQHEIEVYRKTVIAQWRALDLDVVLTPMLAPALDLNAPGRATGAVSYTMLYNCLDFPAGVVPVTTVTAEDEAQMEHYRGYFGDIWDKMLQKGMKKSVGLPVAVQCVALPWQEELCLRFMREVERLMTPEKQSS
The test can be described thus: Competitive reversible inhibition of human recombinant FAAH using [3H]AEA as substrate incubated up to 90 mins by compound dilution method. In a few lines:
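Wash-out: human recombinant FAAH (27.5 µg) preincubated 1 h at room temperature with inhibitor or DMSO in 15 µL, at concentrations inhibiting before but not after dilution; diluted 100-fold in assay buffer. Aliquots taken at 0, 30 and 90 min post-dilution, given [3H]-AEA (2 µM final), 37 °C for 30 min; stopped with chloroform/methanol; aqueous phase counted; buffer blank subtracted.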

For test [2], the target named is T3, Fatty-acid amide hydrolase 1 (Homo sapiens, UniProt O00519).
T3 sequence (O00519 whole entry): T2 sequence (whole entry)
The test can be described thus: Inhibition of human recombinant FAAH-mediated [3H]AEA hydrolysis after 10 mins by liquid scintillation assay. In a few lines:
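Human recombinant FAAH in 10 mM Tris–HCl, 1 mM EDTA, 0.1% BSA, pH 7.4, with compound in DMSO (DMSO controls) and [3H]-AEA (2 µM final), 37 °C for 10 min. Ice-cold chloroform/methanol stop, centrifugation, [3H]-ethanolamine in upper methanol/buffer phase counted by scintillation. Buffer-only blank subtracted; IC50 from three independent experiments.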

Test [3] concerns the target T2, Fatty-acid amide hydrolase 1 (Homo sapiens). The test can be described thus: Irreversible inhibition of human recombinant FAAH using [3H]AEA as substrate incubated up to 90 mins by compound dilution method.
The species entered for a further test is Homo sapiens. In words: Selectivity ratio of IC50 for human recombinant MAGL to IC50 for human recombinant FAAH.
Test [4] addresses T4, Monoglyceride lipase (Homo sapiens) (UniProt Q99685).
T4 sequence (whole entry): T1 sequence (Q99685 whole entry)
The test can be described thus: Inhibition of human recombinant MAGL using [3H]-2-OG as substrate at 1 mM incubated for 30 mins at room temperature followed by incubation at 37 degC for 10 mins by liquid scintillation assay.

Calls of active or inactive are those of the source. The rule behind the calls is not given here.

Turning to `CCCSC(=O)N1C[C@@H]([C@@H](C)OC(=O)CCCc2ccccc2)C1=O`, the results for the IC50 (at Monoglyceride lipase; in test [2]) were 19000 nM and 12.1 nM, respectively. The inhibition entry in test [1] is “Active”. Consider `C=CCCC(=O)N1C[C@@H]([C@@H](C)OC(=O)CCCc2ccncc2)C1=O`, for which, in test [2], the IC50 was 310 nM. With `C=CCOC(=O)N1C[C@@H]([C@@H](C)OC(=O)COCc2ccccc2)C1=O`, the half-inhibitory concentration (IC50) in test [2] turned out to be 30.1 nM. For the compound `NC(=O)c1cccc(-c2cccc(OC(=O)NC3CCCCC3)c2)c1`, in test [3], the inhibition entry is “Active”. For `C=CCOC(=O)N1C[C@@H]([C@@H](C)OC(=O)NCCc2ccccc2)C1=O`, the 50% inhibitory concentration (IC50) in test [2] is 12.1 nM. For the compound `C=CCNC(=O)N1C[C@@H]([C@@H](C)OC(=O)NCCc2ccccc2)C1=O`, the IC50 in test [2] was determined as 28.6 nM. `C=CCOC(=O)N1C[C@@H]([C@@H](C)OC(=O)CCCc2ccccc2)C1=O`: the IC50 on Monoglyceride lipase was 10300 nM; in test [2], 3.65 nM. In addition, in test [1], the inhibition result is “Active”. The Ratio IC50 in the test filed under Homo sapiens amounted to 2800.

As for `C=CCNC(=S)N1C[C@@H]([C@@H](C)OC(=O)CCCc2ccccc2)C1=O`, the inhibition (INH) in test [4] stood at 60%. In test [2], the IC50 is 146 nM. `C=CCNC(=O)N1C[C@@H]([C@@H](C)OC(=O)CCCc2ccccc2)C1=O`: the IC50 is 98400 nM at Monoglyceride lipase and 5.56 nM in test [2]. In addition, the Ratio IC50 in the test filed under Homo sapiens was 18000. In the case of `C=CCCC(=O)N1C[C@@H]([C@@H](C)OC(=O)NCCc2ccccc2)C1=O`, the IC50 in test [2] turned out to be 33.2 nM. Take `C=CCCC(=O)N1C[C@@H]([C@@H](C)OC(=O)CCCc2ccccc2)C1=O`: the IC50 on Monoglyceride lipase came out at 4060 nM.

Take `O=C(CCCCCCc1ccccc1)c1nc2ncccc2o1`: in test [1], the inhibition result is “Active”. Consider `C=CCNC(=S)N1C[C@@H]([C@@H](C)OC(=O)COCc2ccccc2)C1=O`, for which the IC50 on Monoglyceride lipase was 122000 nM; in test [2] it was 1040 nM. For the compound `C=CCCC(=O)N1C[C@@H]([C@@H](C)OC(=O)COCc2ccccc2)C1=O`, in test [2], the IC50 was 30.9 nM. Take `C=CCNC(=O)N1C[C@@H]([C@@H](C)OC(=O)COCc2ccccc2)C1=O`: the IC50 turned out to be 56800 nM on Monoglyceride lipase and 70.9 nM in test [2]. With `C=CCNC(=S)N1C[C@@H]([C@@H](C)OC(=O)NCCc2ccccc2)C1=O`, the inhibition (INH) in test [4] turned out to be 25%. Moreover, the 50% inhibitory concentration (IC50) in test [2] came to 959 nM.

Values taken from ChEMBL document CHEMBL2311346, “An unprecedented reversible mode of action of β-lactams for the inhibition of human fatty acid amide hydrolase (hFAAH)” (Eur J Med Chem, 2013).
